Assay results reported in publication PMC11068522 (International Journal for Parasitology: Drugs and Drug …, 2024).
Like-named read-outs stand apart in the source and are kept apart here.

What was measured:
[1] = tested on: intraerythrocytic stage P. falciparum (strain 3D7); test: In vitro antiplasmodial SYBR Green I-based fluorescence assay, 96 h, strain 3D7; assay type: cell-based, Plasmodium falciparum; conditions: for IC50: 96 h; for inhibition: 3D7, read-out: inhibition of parasite proliferation at the single (highest) concentration tested
Procedure, shortened: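 Synchronous ring-stage parasites in O+ erythrocytes, 0.5% parasitemia and 1% hematocrit, in RPMI 1640 with HEPES, Glutamax, 11 mM glucose, 200 μM hypoxanthine, gentamicin and 0.6% Albumax II. […] Frozen at −80 °C, then SYBR Safe lysis (20 mM Tris pH 7.5, EDTA, saponin, Triton X-100). Fluorescence as % of untreated control; IC50 from four-parameter fit, mean ± SEM, n = 3.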

Solubility in DMSO = assay type: physicochemical; conditions: other compounds dissolved to 200 mM; these dissolved to between 10 and 100 mM
β-hematin formation = test: Detergent mediated β-hematin assay; assay type: biochemical; conditions: cell-free detergent mediated assay; Fig. S4
[2] = tested on: [Na^+]cyt of isolated trophozoite-stage 3D7 parasites (PfATP4); test: Cytosolic Na+ measurements; assay type: cell-based, Plasmodium falciparum; conditions: isolated 3D7 trophozoites; 13i 1 μM and 10 μM, cipargamin 50 nM; final 85–90 min
Procedure, shortened: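 Saponin-freed trophozoite-stage 3D7 parasites loaded with SBFI, in 96-well plates at 37 °C in saline (125 mM NaCl, 5 mM KCl, 1 mM MgCl2, 20 mM glucose, 25 mM HEPES, pH 7.1). Controls: DMSO solvent (0.1–0.2% v/v) and a PfATP4-inhibitor positive control. Final [Na+]cyt averaged over 85–90 min of exposure. Three independent experiments on separate days, mean + SEM, Dunnett's test versus DMSO.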

[3] = Plasmodium falciparum, 3D7, 96 h, read-out: IC50 (P. falciparum proliferation), strain 3D7

Row | SMILES | IC50 [1, 3] | inhibition ([1]; Plasmodium falciparum) | further results
1 | COc1cc(C)ccc1NC(=S)c1cnc2ccccc2c1 [Compound 13c] | 61 µM | > 50% | solubility in DMSO (Solubility in DMSO): lower solubility
2 | COc1cc(C)ccc1NC(=S)c1ccc2ccccc2c1 [Compound 13b] | 23 µM | > 50% | effect on β-hematin formation (β-hematin formation): none
3 | S=C(Nc1ccccc1)c1cccnc1 [Compound 13h] | – | < 50% | –
4 | C[C@H]1Cc2c([nH]c3cc(Cl)c(F)cc23)[C@@]2(N1)C(=O)Nc1ccc(Cl)cc12 [cipargamin] | – | – | effect on [Na^+]cyt [2]: significant increase
5 | COc1cc(C)ccc1NC(=O)c1ccc2ccccc2c1 [Compound 12b] | 38 µM | – | effect on β-hematin formation (β-hematin formation): none
6 | S=C(Nc1ccccc1)c1nccc2ccccc12 [Compound 13d] | – | < 50% | –
7 | COc1cc(C)ccc1NC(=O)c1nccc2ccccc12.Cl [Compound 12j] | – | – | reduction of antiplasmodial activity relative to 12a ([1]; compared with isoquinoline carboxamide 12a, strain 3D7): about 2 fold; IC50 ([1]; read-out: IC50 (P. falciparum proliferation), strain 3D7): 136 µM
8 | COc1cc(C)ccc1NC(=O)c1nccc2ccccc12 [Compound 12a] | 69 µM | – | solubility in DMSO (Solubility in DMSO): lower solubility
9 | CCN(CC)CCCC(C)Nc1ccnc2cc(Cl)ccc12 (stereo not shown) [chloroquine, Chloroquine, reference compound] | – | – | effect on β-hematin formation (β-hematin formation): inhibited
10 | COc1cc(C)ccc1NC(=O)c1cnc2ccccc2c1 [Compound 12c] | 62 µM | – | –
11 | COc1cc(C)ccc1NC(=S)c1nccc2ccccc12 [Compound 13a] | – | < 50% | inhibition of proliferation of P. falciparum ([1]; at concentrations up to 200 μM, strain 3D7): ≤ 50%
